Compounds with a hit are over-represented: about 2.7% of the library has one in this group of screens.
SIAE primary = human SIAE inhibition, primary screen; AID 1053197; Q9HAT2; SIAE FP-Rh probe binding, fluorescence polarization; inhibition, % at 9.66 µM; hit rate 0.69% among 370,000;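 active means inhibition above a cutoff: mean of compounds within the control limits plus 3 SD of those, cut at about 17% in these data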;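 further: 0% = plate median of compound wells and 100% = probe without SIAE protein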
Target sequence (Q9HAT2 whole entry, looked up): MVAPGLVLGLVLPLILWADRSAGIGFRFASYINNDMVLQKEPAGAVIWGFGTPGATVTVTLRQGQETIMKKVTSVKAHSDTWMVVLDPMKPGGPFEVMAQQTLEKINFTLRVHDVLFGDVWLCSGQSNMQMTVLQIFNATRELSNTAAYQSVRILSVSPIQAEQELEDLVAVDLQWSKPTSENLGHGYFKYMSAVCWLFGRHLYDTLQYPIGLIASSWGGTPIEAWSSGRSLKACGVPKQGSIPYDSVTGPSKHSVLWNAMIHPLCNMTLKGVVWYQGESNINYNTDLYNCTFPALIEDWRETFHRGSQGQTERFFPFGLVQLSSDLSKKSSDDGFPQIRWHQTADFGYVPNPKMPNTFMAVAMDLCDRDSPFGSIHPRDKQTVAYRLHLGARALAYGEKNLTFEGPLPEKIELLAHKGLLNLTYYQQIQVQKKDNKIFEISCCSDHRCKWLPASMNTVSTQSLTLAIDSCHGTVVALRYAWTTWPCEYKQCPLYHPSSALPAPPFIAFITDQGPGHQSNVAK
PAD4 FP inh = PAD4 (human) enzyme inhibition; inhibition, % at 6.36 µM; AID 485272; Q9UM07; hit rate 0.41% among 330,000; recombinant PAD4, RCA probe fluorescence polarization;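 active means percent inhibition above a cutoff equal to the mean of all tested compounds plus 3 SD, cut at about 15% in these data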;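 further: 0% = PAD4 with RCA probe and DMSO and 100% = probe without PAD4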
GSTO1 counter = GSTO1 inhibition, counter-screen for RBBP9 inhibitors. P78417. recombinant GSTO1, activity-based probe fluorescence polarization. inhibition, % at 5.96 µM. hit rate 1.1% among 300,000. AID 1974;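 active means inhibition above the campaign mean inhibition plus 3 SD, cut at about 35% in these data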;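 further: 0% = GSTO1-1 with DMSO and 100% = wells lacking GSTO1-1 enzyme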
PRMT1 inh = inhibitors of human PRMT1; Q99873; recombinant PRMT1, activity-based probe fluorescence polarization; inhibition, % at 2.79 µM; hit rate 1.3% among 370,000; AID 652257;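 active means inhibition above about 21% made by adding two undisclosed values, limit read from the data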
RBBP9 inhibitor = blocks human serine hydrolase RBBP9. O75884. recombinant RBBP9, FP-Rh probe fluorescence polarization. inhibition, % at 7.94 µM. hit rate 0.2% among 220,000;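 active means inhibition above the campaign mean of all tested compounds plus 3 SD, cut at about 14% in these data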;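 further: plate controls were DMSO wells with RBBP9 for no effect and wells lacking RBBP9 protein for full effect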
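System: RBBP9 protein / Buffer or medium: Tris/NaCl buffer pH 8.0 with 0.1% Pluronic / Probe or stimulus: Serine-hydrolase probe FP-Rh, 375 nM pre-mixing / Dosing: 7.94 µM single dose, 0.794% DMSO / Times: enzyme-compound preincubation 30 min, then probe labeling 45 min, 25 °C / Technique: fluorescence polarization (mP), excitation 525 nm, emission 598 nm / Replication: singlicate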
PRMT1 inh conf = PRMT1 (human) inhibition, FP confirmation. inhibition, % at 2.79 µM. shares compounds with PRMT1 inh. hit rate 42% among 3,300. AID 687036. recombinant His-PRMT1, activity-based probe fluorescence polarization;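 active means mean inhibition across replicates above the hit cutoff derived for the earlier primary screen, cut at about 22% in these data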
* = called active by the depositor; · = no result given; + = active, no number.

SMILES | SIAE primary | PAD4 FP inh | GSTO1 counter | PRMT1 inh | RBBP9 inhibitor | PRMT1 inh conf
O=C(O)CCc1ccc(-c2cccs2)n1-c1ccc(C(=O)O)cc1 | 2 | -3 | 2 | 37* | -12 | 10
S=c1[nH]c(-c2ccccc2)cn1/N=C/c1cccs1 | -2 | -2 | -3 | 45* | -8 | 22*
CCOC(=S)SCC(=O)Nc1nccs1 | -1 | 4 | 3 | 46* | 4 | 13
CCN(CC)S(=O)(=O)c1ccc(C(=O)NCc2n[nH]c(=S)n2-c2ccc(Cl)c(Cl)c2)cc1 | 7 | -10 | 5 | 28* | -9 | 2
Cc1cc(O)ccc1Nc1nc(-c2sc(N)nc2C)cs1 | 5 | -3 | 20 | 34* | 6 | 14
COc1ccc(C2c3sc(=O)[nH]c3SCC2C(N)=O)cc1 (stereo not drawn) | 6 | 1 | 7 | 9 | -9 | ·
Cc1cc(NC(=O)CSc2nnc(-c3ccco3)o2)no1 | 7 | 3 | 7 | -2 | 4 | ·
CC(=Nc1ccccc1)c1sc2ccccc2c1O | 9 | 8 | 5 | 33* | 2 | 32*
COc1cc(/C=C2/SC(=S)N(CC(=O)Nc3nc4ccccc4s3)C2=O)cc(OC)c1OC | -69 | -40 | -20 | 5 | -4 | ·
CCN(CC)C(=O)C1=C(C)N(CCC2=CCCCC2)C(=O)C(CC(=O)NC(c2ccccc2)c2ccccc2)C1 (stereo not drawn) | 0 | · | · | 0 | · | ·
COc1cccc(-c2nc(CS(=O)(=O)CC(=O)NCCc3ccc(C)cc3)c(C)o2)c1 | -6 | -1 | 4 | -1 | · | ·
COc1ccc2cc(C3(C)NC(=O)N(CC(=O)NCCC4=CCCCC4)C3=O)ccc2c1 (stereo not drawn) | -7 | -1 | 2 | -1 | 2 | ·
CC1(C)CC(=O)C(C(c2cc([N+](=O)[O-])ccc2Cl)C2C(=O)CC(C)(C)CC2=O)C(=O)C1 | -5 | 7 | 11 | 4 | · | ·
CC(=O)OCC1=C(C(=O)O)N2C(=O)C(NC(=O)c3ccc(COc4cccc(Cl)c4Cl)o3)C2SC1 (stereo not drawn) | -14 | -4 | -12 | 37* | -15 | 13
COc1cc2c(cc1OC)CN(C(=O)CSc1ccccc1C)CC2 | 0 | -7 | · | 33* | · | 16
COC(=O)C1=C(C)NC(=S)NC1c1ccc(-c2cc(Cl)ccc2Cl)o1 (stereo not drawn) | -9 | -1 | -5 | 70* | -7 | 19
CC(C)n1c(=O)[nH]c2ccccc21 | -1 | 2 | 7 | -1 | 1 | ·
C=C[C@]1(C)C=C2C(=O)[C@@]3(O)OC(=O)[C@@]4(CCCC(C)(C)[C@H]34)[C@@]2(O)CC1 | 10 | · | · | 61* | · | 6
COc1ccc(S(=O)(=O)c2snnc2C)cc1 | 3 | 2 | -2 | 3 | · | ·
CC1CC(C)CN(C(=O)CCCn2c(=O)c3cccn3c3cccnc32)C1 (stereo not drawn) | 5 | -4 | -3 | -2 | · | ·
COC(=O)CCCC1=CC2=C(c3ccccc3)C(=O)C(C)(OC(=O)C3CCCC3)C(=O)C2=CN1C1CC1 (stereo not drawn) | 8 | -3 | 29 | 9 | · | ·
Cc1ccccc1Cn1cnc2c(cnn2C(C)(C)C)c1=O | 5 | -2 | 9 | 0 | -2 | ·
COc1ccc(C)cc1NCc1cc(=O)oc2cc(-c3ccccc3)c(O)cc12 | 8 | -1 | 5 | -4 | 1 | ·
O=C(COC(=O)c1ccc([N+](=O)[O-])s1)Nc1ccc(Cl)cn1 | -2 | -15 | 30 | 2 | 1 | ·
CC1(C)CCC(C)(C)NC(=S)N1 | 12 | 0 | 0 | 1 | 4 | ·
SMILES | SIAE primary | PAD4 FP inh | GSTO1 counter | PRMT1 inh | RBBP9 inhibitor | PRMT1 inh conf
Cc1cccc(/C=N/n2c(COc3ccccc3)n[nH]c2=S)c1 | 4 | · | · | 28* | · | 13
Cc1ccc(/C=C/C(=O)Nc2cccc(S(=O)(=O)N3CCOCC3)c2)o1 | 0 | -3 | 2 | 36* | -5 | 5
Cc1cccc(-n2c(-c3ccccc3)c[nH]c2=S)c1C | 9 | -6 | -5 | 15 | · | ·
O=C(NCSc1ccncn1)c1ccccc1 | 5 | 1 | 23 | 49* | -1 | 9
O=C(Cc1nnc(NC(=O)c2ccccc2)s1)N/N=C/c1ccc(O)cc1 | -10 | 1 | 2 | -1 | · | ·
Cc1ccc(-c2cc(C(=O)Nc3ccccc3C)c3ccccc3n2)o1 | 1 | -5 | -1 | 44* | -1 | 14
CC(=O)Nc1ccc(SCC(=O)c2cc(C)ccc2C)cc1 | -9 | 9 | 4 | 29* | · | 25*
COc1ccc(C(C(=O)NC2CCCC2)N(C(=O)c2ccoc2C)c2ccc(C)cc2)cc1 (stereo not drawn) | -1 | -1 | 2 | -3 | -10 | ·
Cc1ccc(NC(=O)COc2cccc3ccccc23)c(O)c1 | 1 | 2 | · | 3 | · | ·
C/C(CCc1oc2ccc(Cl)cc2c1-c1ccc(C)o1)=N\O | 3 | -10 | -6 | 33* | -6 | 1
C=CCNC(=O)c1ccc(Cl)cc1Cl | 0 | 0 | -2 | 0 | -9 | ·
COc1ccc(C(C)=O)cc1COC(=O)C1CCN(C(=O)c2ccc(Cl)cc2)CC1 | 5 | -1 | · | + | · | 5
CC1=C(C(=O)Nc2ccccc2)C(c2ccc(Cl)cc2)n2c(s/c(=C/c3cccc(OCC(=O)O)c3)c2=O)=N1 (stereo not drawn) | -35 | 0 | -6 | 26* | -22 | 5
COC(=O)C1=C(C)N(Cc2ccco2)C(=O)/C1=C\c1ccc(N(C)C)cc1 | -29 | 0 | -23 | -3 | -13 | ·
O=C1CC(c2ccco2)=Nc2ccccc2N1 | 0 | 2 | 2 | -1 | -6 | ·
CCCc1nc2c(sc3nc4c(cc32)COC(C)(C)C4)c(=O)n1Cc1ccco1 | -2 | -2 | 3 | 30* | -10 | 9
Cc1ccccc1NC(=O)c1sc2nc3c(c(-c4ccco4)c2c1N)CCC3 | 1 | -2 | 8 | 44* | -4 | 9
O=c1c2cc(N3CCOCC3)ccc2[nH]c(=S)n1Cc1cccc(Cl)c1 | 8 | 3 | 18 | -3 | -12 | ·
Cc1ccc(NC(=O)C2=NNC(=O)CC2)cc1S(=O)(=O)Nc1ccc(SC(F)F)cc1 | 5 | 5 | · | 27* | · | 20
COc1ccccc1C1C2=C(N=C3SCC(=O)N31)c1ccccc1CC2 (stereo not drawn) | -2 | -1 | 0 | 37* | 4 | 1
Cn1c(=O)c2cc(NC(=O)Nc3ccccc3)ccc2n1Cc1ccccc1 | 7 | · | · | 3 | · | ·
Oc1c(C=Nc2cccc3cccnc23)sc2ccccc12 | -3 | 1 | 7 | 31* | -2 | 32*
CCOc1ccccc1NC(=O)/C=C/C(N)=O | 13 | -6 | 3 | 61* | 6 | 47*
Fc1ccc2nc(Nc3nc4c(F)cc(F)cc4s3)sc2c1 | 10 | -2 | -10 | -2 | -4 | ·
O=C(C1CCN(C2CC(=O)N(c3cccc(Cl)c3)C2=O)CC1)N1CCCCCC1 (stereo not drawn) | -5 | -6 | -3 | 29* | 0 | 4
COCCN1Cc2cccc(C(=O)Nc3ccc(S(=O)(=O)N4CCCCCC4)cc3)c2C1=O | 11 | 4 | 5 | 2 | -8 | ·
CCOC(=O)c1ccc(NC(=S)N2CCSC2c2ccc(Cl)cc2)cc1 (stereo not drawn) | -22 | -4 | -12 | 84* | -7 | 0
Cc1ccc(C)n1-c1sc2c(c1C(=O)O)CCCC2 | 3 | -4 | 7 | 27* | -7 | 1
